Calls of active or inactive are those of the source. The rule behind the calls is not given here.
Legend:
PBMC = assay: Induction of IL-6 production in human PBMC measured after 18 to 24 hrs at 0.01 to 100 uM by ELISA; format: functional, cell-based
Procedure, shortened: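 Freshly Ficoll-isolated PBMCs from healthy adult donors, in RPMI with 5% autologous plasma and counted as viable cells by trypan blue, added to wells with compounds serially diluted in ethanol and dried on. Incubation 18–24 h at 37 °C/5% CO2. Supernatant IL-6 measured by ELISA, read at 450 nm; n=3 independent donors, mean ± SEM.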

[1] = biological target: T1, C-type lectin domain family 4 member E (Homo sapiens) (UniProt Q9ULY5); assay: Agonist activity at human Mincle receptor expressed in HEK cells cotransfected with NF-kappaB SEAP reporter gene assessed as increase in production of SEAP at 20 uM measured after 18 to 24 hrs by SEAP reporter gene-based spectrophotometric method; format: cell-based
T1 sequence (whole entry): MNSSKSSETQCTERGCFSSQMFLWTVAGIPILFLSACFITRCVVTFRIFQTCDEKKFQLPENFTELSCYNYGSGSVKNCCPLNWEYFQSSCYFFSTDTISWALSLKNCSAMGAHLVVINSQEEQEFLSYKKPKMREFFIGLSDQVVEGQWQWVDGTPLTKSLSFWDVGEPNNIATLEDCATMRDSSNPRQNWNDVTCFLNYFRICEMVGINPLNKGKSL
Procedure, shortened: (§1)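 Compounds serially diluted in EtOH; 10x final concentration coated on well bottoms and solvent evaporated >1 h. HEK-Blue hMincle cells with NF-κB-driven SEAP reporter, grown in DMEM/10% FBS with blasticidin, puromycin and CLR selection, added at 3 × 10^5 cells/well. 18–24 h at 37 °C. HEK-Blue Detection, OD 620–655 nm, fold change over vehicle; n=3. HEK null cells as counter-screen.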

[2] = biological target: T1, C-type lectin domain family 4 member E (Homo sapiens); assay: Agonist activity at human Mincle receptor expressed in HEK cells cotransfected with NF-kappaB SEAP reporter gene assessed as increase in production of SEAP measured after 18 to 24 hrs by SEAP reporter gene-based spectrophotometric method; format: cell-based; procedure, shortened: as §1

| SMILES | Activity [1] | Activity [2] | Activity (PBMC) |
| --- | --- | --- | --- |
| O=C(OC[C@H]1O[C@H](O[C@H]2O[C@H](COC(=O)c3cc([N+](=O)[O-])cc([N+](=O)[O-])c3)[C@@H](O)[C@H](O)[C@H]2O)[C@H](O)[C@@H](O)[C@@H]1O)c1cc([N+](=O)[O-])cc([N+](=O)[O-])c1 |  |  | Active |
| O=C(Cc1ccccc1C(F)(F)F)OC[C@H]1O[C@H](O[C@H]2O[C@H](COC(=O)Cc3ccccc3C(F)(F)F)[C@@H](O)[C@H](O)[C@H]2O)[C@H](O)[C@@H](O)[C@@H]1O | Active |  | inactive |
| Cc1ccc(C(=O)OC[C@H]2O[C@H](O[C@H]3O[C@H](COC(=O)c4ccc(C)cc4C(F)(F)F)[C@@H](O)[C@H](O)[C@H]3O)[C@H](O)[C@@H](O)[C@@H]2O)c(C(F)(F)F)c1 |  |  | inactive |
| CCCCCCCCCCCCCCCCCCCCCC(=O)OC[C@H]1O[C@H](O[C@H]2O[C@H](COC(=O)CCCCCCCCCCCCCCCCCCCCC)[C@@H](O)[C@H](O)[C@H]2O)[C@H](O)[C@@H](O)[C@@H]1O |  | Dose-dependent effect |  |
| O=C(OC[C@H]1O[C@H](O[C@H]2O[C@H](COC(=O)c3cccc(C(F)(F)F)c3O)[C@@H](O)[C@H](O)[C@H]2O)[C@H](O)[C@@H](O)[C@@H]1O)c1cccc(C(F)(F)F)c1O |  |  | inactive |
| O=C(OC[C@H]1O[C@H](O[C@H]2O[C@H](COC(=O)c3cc(C(F)(F)F)ccc3O)[C@@H](O)[C@H](O)[C@H]2O)[C@H](O)[C@@H](O)[C@@H]1O)c1cc(C(F)(F)F)ccc1O |  |  | inactive |
| COc1ccc(C(=O)OC[C@H]2O[C@H](O[C@H]3O[C@H](COC(=O)c4ccc(OC)cc4C(F)(F)F)[C@@H](O)[C@H](O)[C@H]3O)[C@H](O)[C@@H](O)[C@@H]2O)c(C(F)(F)F)c1 |  |  | inactive |

Second part, led by results:

| Activity [1] | Activity [2] | SMILES | Activity (PBMC) |
| --- | --- | --- | --- |
|  | Dose-dependent effect | O=C(OC[C@H]1O[C@H](O[C@H]2O[C@H](COC(=O)c3c(C(F)(F)F)cccc3C(F)(F)F)[C@@H](O)[C@H](O)[C@H]2O)[C@H](O)[C@@H](O)[C@@H]1O)c1c(C(F)(F)F)cccc1C(F)(F)F | Active |
|  | Dose-dependent effect | COc1ccc(C(F)(F)F)cc1C(=O)OC[C@H]1O[C@H](O[C@H]2O[C@H](COC(=O)c3cc(C(F)(F)F)ccc3OC)[C@@H](O)[C@H](O)[C@H]2O)[C@H](O)[C@@H](O)[C@@H]1O | inactive |
|  | Dose-dependent effect | O=C(OC[C@H]1O[C@H](O[C@H]2O[C@H](COC(=O)c3ccccc3C(F)(F)F)[C@@H](O)[C@H](O)[C@H]2O)[C@H](O)[C@@H](O)[C@@H]1O)c1ccccc1C(F)(F)F | Active |

From ChEMBL document CHEMBL4622927, “6,6'-Aryl trehalose analogs as potential Mincle ligands” (Bioorg Med Chem, 2020)
